Measured values from ChEMBL document CHEMBL1125582, “4-hydroxythiazole inhibitors of 5-lipoxygenase” (J Med Chem, 1991).

The molecules below were run against T1, Polyunsaturated fatty acid 5-lipoxygenase (Rattus norvegicus, UniProt P12527) (assay: Inhibition of 5-lipoxygenase (5-lo) in intact rat polymorphonuclear leukocyte RPMNL). Details: not given.
T1 sequence (P12527 whole entry): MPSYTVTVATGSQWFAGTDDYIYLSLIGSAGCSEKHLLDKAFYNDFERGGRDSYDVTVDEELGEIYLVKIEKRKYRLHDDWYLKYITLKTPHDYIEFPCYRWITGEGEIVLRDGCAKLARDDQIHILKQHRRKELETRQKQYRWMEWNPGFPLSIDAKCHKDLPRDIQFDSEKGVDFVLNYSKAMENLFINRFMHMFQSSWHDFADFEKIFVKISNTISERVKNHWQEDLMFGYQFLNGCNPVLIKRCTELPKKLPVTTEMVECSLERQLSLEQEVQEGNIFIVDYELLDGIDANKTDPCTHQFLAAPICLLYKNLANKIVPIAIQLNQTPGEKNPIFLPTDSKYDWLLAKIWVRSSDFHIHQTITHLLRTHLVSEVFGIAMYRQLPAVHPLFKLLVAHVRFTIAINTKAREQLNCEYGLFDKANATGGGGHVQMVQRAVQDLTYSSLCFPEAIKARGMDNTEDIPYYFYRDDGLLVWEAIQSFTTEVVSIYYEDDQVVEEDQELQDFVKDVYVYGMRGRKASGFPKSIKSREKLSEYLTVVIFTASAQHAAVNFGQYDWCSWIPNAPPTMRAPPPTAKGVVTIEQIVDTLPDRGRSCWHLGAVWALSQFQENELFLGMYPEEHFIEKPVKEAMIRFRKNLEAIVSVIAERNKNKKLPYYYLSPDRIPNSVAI
How it was run: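 Pleural PMNL from carrageenan-injected male Sprague-Dawley rats (200-250 g). Erythrocytes lysed with water, cells washed and held in HEPES/Earle's salts pH 7.0 with 1 mg/mL BSA. 5×10^6 cells preincubated 15 min at 37 °C with compound or DMSO (final 2%). Stimulated with A23187 (final 8.3 μM) for 10 min, stopped on ice. Methanol extracts assayed for LTB₄ by HPLC.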

Point of comparison: `CCCc1sc(-c2ccccc2)nc1OC(=O)NC`, IC50 400 nM. Against it:
- CCCc1sc(-c2ccccc2)nc1OC(=O)OCC — 1.8-fold higher, 700 nM
- CCCc1sc(-c2ccccc2)nc1OC(=O)Nc1ccccc1 — 2.5-fold higher, 1000 nM
- CCCc1sc(-c2ccccc2)nc1OC(=O)OCc1ccccc1 — 3-fold higher, 1200 nM
- CC(=O)Oc1nc(-c2ccc(-c3ccccc3)cc2)sc1-c1ccccc1 — 2.2-fold higher, 900 nM
- Cc1ccc(-c2nc(O)c(C)s2)cc1 — 3-fold higher, 1200 nM
- CCCCc1sc(-c2ccccc2)nc1OC(C)=O — within 1.5-fold, 500 nM
- CCCCNC(=O)Oc1nc(-c2ccccc2)sc1CCC — 2-fold higher, 800 nM
- CCCc1sc(-c2ccccc2)nc1OC(C)=O — 1.6-fold higher, 660 nM
- COC(=O)Cc1sc(-c2ccccc2)nc1O — 5.2-fold higher, 2100 nM
- COc1ccc(-c2nc(O)c(-c3ccccc3)s2)cc1 — within 1.5-fold, 450 nM
- CCCCCC(=O)Oc1nc(-c2ccccc2)sc1-c1ccccc1 — within 1.5-fold, 500 nM

The molecules below were run against T2, Arachidonate 12-lipoxygenase (Rattus norvegicus) (UniProt Q02759) (assay: The compound was tested for the in vitro inhibition of platelet 12-lipoxygenase at a concentration of 100 uM). Details: not given.
T2 sequence (whole entry): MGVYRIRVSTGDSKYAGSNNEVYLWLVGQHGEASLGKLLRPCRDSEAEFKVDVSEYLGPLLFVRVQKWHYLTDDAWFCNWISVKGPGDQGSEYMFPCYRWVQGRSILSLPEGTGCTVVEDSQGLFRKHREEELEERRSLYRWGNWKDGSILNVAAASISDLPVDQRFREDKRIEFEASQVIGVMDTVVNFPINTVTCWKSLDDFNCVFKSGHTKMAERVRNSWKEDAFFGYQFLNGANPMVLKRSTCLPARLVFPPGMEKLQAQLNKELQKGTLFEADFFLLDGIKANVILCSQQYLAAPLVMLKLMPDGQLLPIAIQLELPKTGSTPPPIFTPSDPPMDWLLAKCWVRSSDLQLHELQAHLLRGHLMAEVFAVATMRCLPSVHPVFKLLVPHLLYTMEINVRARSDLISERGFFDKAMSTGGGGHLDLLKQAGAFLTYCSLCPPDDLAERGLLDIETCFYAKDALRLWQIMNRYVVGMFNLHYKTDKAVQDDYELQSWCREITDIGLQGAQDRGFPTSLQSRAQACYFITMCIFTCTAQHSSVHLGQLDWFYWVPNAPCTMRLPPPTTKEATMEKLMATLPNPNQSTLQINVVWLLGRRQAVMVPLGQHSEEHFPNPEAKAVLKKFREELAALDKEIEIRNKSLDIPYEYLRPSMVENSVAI

Point of comparison: `Oc1nc(-c2ccc(F)cc2)sc1-c1ccccc1`, inhibition 0%. Against it:
- Oc1nc(-c2ccccc2)sc1CCc1ccccc1 — higher, 3%
- COC(=O)c1ccc(-c2nc(O)c(C)s2)cc1 — the same, 0%
- COc1ccc(-c2nc(O)c(-c3ccccc3)s2)cc1 — higher, 6%
- Cc1sc(-c2ccccc2)nc1O — higher, 51%

What follows are molecules tested against T2, Arachidonate 12-lipoxygenase (Rattus norvegicus) (assay: The compound was tested for the in vitro inhibition of platelet 12-lipoxygenase at a concentration of 30 uM). Details: not given.

Molecule `Oc1nc(-c2ccccc2)sc1-c1ccccc1` has an inhibition of 12%.

The molecules below were run on cyclooxygenase (Ovis aries) (assay: The compound was tested for the in vitro inhibition of Prostaglandin G/H synthase of sheep seminal vesicle at a concentration of 30 uM). Details: not given.

Point of comparison: `Cc1sc(-c2ccccc2)nc1O`, inhibition 32%. Against it:
- Oc1nc(-c2ccccc2)sc1-c1ccccc1 — higher, 47%
- COC(=O)c1ccc(-c2nc(O)c(C)s2)cc1 — lower, 6%

What follows are molecules tested on 15-lipoxygenase (Glycine max) (assay: The compound was tested for the in vitro inhibition of 15-lipoxygenase of soybean at a concentration of 100 uM). Details: at 100 µM.

Point of comparison: `Oc1nc(-c2ccccc2)sc1CCc1ccccc1`, inhibition 34%. Against it:
- Oc1nc(-c2ccc(F)cc2)sc1-c1ccccc1 — lower, 16%
- Oc1nc(-c2ccccc2)sc1-c1ccccc1 — higher, 50%
- COc1ccc(-c2nc(O)c(-c3ccccc3)s2)cc1 — lower, 22%

Each molecule was assayed against T3, Polyunsaturated fatty acid 5-lipoxygenase (Homo sapiens, UniProt P09917) (assay: The compound was tested for the inhibition of 5-lipoxygenase (5-lo) in human whole blood (HWBL)). Details: not given.
T3 sequence (P09917 whole entry): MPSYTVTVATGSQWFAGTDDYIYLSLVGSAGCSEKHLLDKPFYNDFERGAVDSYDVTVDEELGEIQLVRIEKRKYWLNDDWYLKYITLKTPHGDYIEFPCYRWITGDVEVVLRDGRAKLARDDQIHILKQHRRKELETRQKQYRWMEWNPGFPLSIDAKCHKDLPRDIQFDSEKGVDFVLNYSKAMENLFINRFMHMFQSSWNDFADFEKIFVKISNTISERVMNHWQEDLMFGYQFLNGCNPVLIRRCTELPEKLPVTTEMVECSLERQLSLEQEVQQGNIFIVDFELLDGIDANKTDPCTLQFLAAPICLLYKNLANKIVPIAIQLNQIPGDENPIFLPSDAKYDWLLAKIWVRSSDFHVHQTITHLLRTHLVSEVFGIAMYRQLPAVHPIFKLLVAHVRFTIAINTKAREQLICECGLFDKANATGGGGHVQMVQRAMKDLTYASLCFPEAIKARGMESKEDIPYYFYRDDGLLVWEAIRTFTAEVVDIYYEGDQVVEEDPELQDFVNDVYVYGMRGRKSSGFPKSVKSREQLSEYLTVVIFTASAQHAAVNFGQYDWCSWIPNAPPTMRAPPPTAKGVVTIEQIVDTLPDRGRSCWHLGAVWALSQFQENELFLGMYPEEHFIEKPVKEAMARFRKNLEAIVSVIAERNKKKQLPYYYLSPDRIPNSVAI
Assay type: tissue-based
How it was run: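 Heparinized (20 units/mL) human blood preincubated 15 min at 37 °C with compound or vehicle. Challenged with A23187 in DMSO (final 50 μM) for 30 min, then chilled and centrifuged. Plasma extracted with 4 volumes methanol for at least 2 h at 3 °C. LTB₄ measured by RIA or EIA.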

Point of comparison: `Oc1nc(-c2ccc(F)cc2)sc1-c1ccccc1`, IC50 470 nM. Against it:
- CCCc1sc(-c2ccccc2)nc1OC(=O)OCC — 9.6-fold higher, 4500 nM
- CCCc1sc(-c2ccccc2)nc1OC(=O)NC — 11-fold higher, 5100 nM
- CC(=O)Oc1nc(-c2ccccc2)sc1-c1ccccc1 — within 1.5-fold, 450 nM
- CCCCNC(=O)Oc1nc(-c2ccccc2)sc1CCC — 12-fold higher, 5500 nM
- Cc1ccc(-c2nc(O)c(-c3ccccc3)s2)cc1 — 1.6-fold higher, 740 nM
- Cc1nc(O)c(-c2ccccc2)s1 — 11-fold higher, 5100 nM
- COc1ccc(-c2nc(O)c(-c3ccccc3)s2)cc1 — 5.1-fold higher, 2400 nM
- Oc1nc(-c2cccnc2)sc1-c1ccccc1 — 6.2-fold higher, 2900 nM

These molecules were tested on 15-lipoxygenase (Glycine max) (assay: The compound was tested for the in vitro inhibition of 15-lipoxygenase of soybean at a concentration of 10 uM). Details: at 10 µM.

Point of comparison: `COC(=O)c1ccc(-c2nc(O)c(C)s2)cc1`, inhibition 52%. Against it:
- Cc1sc(-c2ccccc2)nc1O — lower, 44%

These molecules were tested against T1, Polyunsaturated fatty acid 5-lipoxygenase (assay: In vitro inhibition of 5-lipoxygenase (5-lo) from the 20000 g supernatant of RBI-1 cells). Details: not given.
Assay type: cell-based

Point of comparison: `CCCc1sc(-c2ccccc2)nc1OC(=O)OCc1ccccc1`, IC50 2800 nM. Against it:
- Oc1nc(-c2ccncc2)sc1-c1ccccc1 — 5.2-fold lower, 540 nM
- CCCCC/C=C/C/C=C/C/C=C/C/C=C/CCCC(=O)NO — within 1.5-fold, 2200 nM
- O=C(O)c1ccc(-c2nc(O)c(-c3ccccc3)s2)cc1 — 2.3-fold lower, 1200 nM
- CCCc1sc(-c2ccccc2)nc1OC(=O)Nc1ccccc1 — 6.1-fold lower, 460 nM
- CCCCC(=O)Oc1nc(-c2ccccc2)sc1-c1ccccc1 — 3.2-fold higher, 9100 nM
- Cc1sc(-c2ccc(C(F)(F)F)cc2)nc1O — within 1.5-fold, 2500 nM
- CC(=O)Oc1nc(-c2ccc(-c3ccccc3)cc2)sc1-c1ccccc1 — 2-fold lower, 1400 nM
- CCCc1sc(-c2ccccc2)nc1OC(=O)NC — 3.1-fold higher, 8800 nM
- CC(=O)Oc1nc(-c2ccccc2)sc1-c1ccccc1 — 7-fold lower, 400 nM
- Cc1sc(-c2ccc([N+](=O)[O-])cc2)nc1O — 1.8-fold lower, 1600 nM
- Oc1nc(-c2ccc(-c3ccccc3)cc2)sc1-c1ccccc1 — within 1.5-fold, 2200 nM
- Oc1sc(-c2ccccc2)nc1-c1ccccc1 — 2.5-fold higher, 6900 nM
- CCCCNC(=O)Oc1nc(-c2ccccc2)sc1CCC — 8.6-fold higher, 24000 nM
- CCCc1sc(-c2ccccc2)nc1OC(C)=O — 5.3-fold lower, 530 nM
- Oc1nc(-c2ccc(F)cc2)sc1-c1ccccc1 — 5.6-fold lower, 500 nM
- Cc1ccc(-c2nc(O)c(-c3ccccc3)s2)cc1 — 3.5-fold lower, 800 nM
- Cc1nc(O)c(-c2ccccc2)s1 — 4-fold lower, 700 nM
- COc1ccc(-c2nc(O)c(-c3ccccc3)s2)cc1 — 7.6-fold lower, 370 nM
- CCCCCC(=O)Oc1nc(-c2ccccc2)sc1-c1ccccc1 — 2.2-fold lower, 1300 nM
- Oc1nc(-c2cccnc2)sc1-c1ccccc1 — 2.5-fold lower, 1100 nM

What follows are molecules tested on cyclooxygenase (Ovis aries) (assay: The compound was tested for the in vitro inhibition of Prostaglandin G/H synthase of sheep seminal vesicle at a concentration of 100 uM). Details: not given.

Point of comparison: `Oc1nc(-c2ccc(F)cc2)sc1-c1ccccc1`, inhibition 20%. Against it:
- Oc1nc(-c2ccccc2)sc1CCc1ccccc1 — lower, 11%
- COc1ccc(-c2nc(O)c(-c3ccccc3)s2)cc1 — higher, 25%
